Assay results as given in PMC5520537 (Antiviral research, 2017).
Where two headings read alike, the source gives them in different places.

Legend:
HBV RNaseH [1] = molecular target: T1, HBV RNaseH (Hepatitis B virus genotype D subtype ayw, UniProt P03156); conditions: qualitative; previously reported; ref Cai et al., 2014; cited from earlier work
HBV genotype D = test: HBV replication inhibition assay in HepDES19 cells; format: cell-based, hepatitis B virus; conditions: for HBV replication inhibition, qualitative screen: 20 μM, plus-polarity DNA; for EC50: read-out: HBV replication inhibition (EC50), 3 days, plus-polarity DNA strand, average ± SD
HepDES19 cells [2] = conditions: read-out: Toxicity in HepDES19, LDH (CC50); 72 hours; average ± SD
HBV RNaseH [3] = molecular target: T1, HBV RNaseH; test: Molecular beacon fluorescence RNaseH cleavage assay; format: biochemical; conditions: for Inhibition of HBV RNaseH, Molecular Beacon cleavage assay: qualitative, 0 to 500 μM compound, 2.1 μg HBV RNaseH; for Inhibition in the molecular beacon assay: 2.1 μg purified HBV RNaseH, 0 to 500 μM
HIV replication = conditions: read-out: HIV replication inhibition; ref Suchaud et al., 2014; cited from earlier work
HepDES19 cells [4] = conditions: read-out: Toxicity in HepDES19, NR (CC50); 72 hours; average ± SD
HepDES19 cells [5] = conditions: read-out: Toxicity in HepDES19, MTS (CC50); 72 hours; average ± SD
HBV RNaseH [6] = molecular target: T1, HBV RNaseH; test: Oligonucleotide-directed RNA cleavage assay with purified HBV RNaseH; format: biochemical; conditions: for Inhibition of HBV RNaseH, Oligonucleotide directed cleavage assay: qualitative, compounds at 100, 60 and 20 μM, 16 previously untested compounds
Outline: (§1)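 Enzymes were His-tagged and expressed in E. coli, then nickel-affinity purified. A 32P-labelled RNA annealed to a DNA oligonucleotide was incubated with RNaseH and test compound at 42°C for 90 min. Products were gel-resolved and autoradiographed. Inhibition was scored qualitatively as dose-dependent reduction in substrate degraded.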

huRNaseH1 = molecular target: T2, huRNaseH1 (Homo sapiens, UniProt O60930); test: Oligonucleotide-directed cleavage assay with purified huRNaseH1; format: biochemical; conditions: 100, 60 and 20 μM
T2 sequence (O60930 1-286): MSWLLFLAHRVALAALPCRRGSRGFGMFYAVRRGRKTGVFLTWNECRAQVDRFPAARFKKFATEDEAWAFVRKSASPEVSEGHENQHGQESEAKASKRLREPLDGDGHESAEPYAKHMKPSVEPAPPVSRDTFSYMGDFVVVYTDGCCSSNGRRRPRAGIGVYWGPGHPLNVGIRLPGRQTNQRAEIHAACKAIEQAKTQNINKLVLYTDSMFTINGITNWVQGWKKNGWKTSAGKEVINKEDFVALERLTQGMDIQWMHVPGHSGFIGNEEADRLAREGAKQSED
Outline: as §1

HBV polymerase = HBV polymerase (Hepatitis B virus genotype D subtype ayw, UniProt P03156); test: Endogenous polymerase reaction; format: biochemical; conditions: inhibitors at 4X EC50; #138 and #211 at 30 μM; ddTTP […]; 7 hours
Chain of HBV polymerase (P03156 whole entry): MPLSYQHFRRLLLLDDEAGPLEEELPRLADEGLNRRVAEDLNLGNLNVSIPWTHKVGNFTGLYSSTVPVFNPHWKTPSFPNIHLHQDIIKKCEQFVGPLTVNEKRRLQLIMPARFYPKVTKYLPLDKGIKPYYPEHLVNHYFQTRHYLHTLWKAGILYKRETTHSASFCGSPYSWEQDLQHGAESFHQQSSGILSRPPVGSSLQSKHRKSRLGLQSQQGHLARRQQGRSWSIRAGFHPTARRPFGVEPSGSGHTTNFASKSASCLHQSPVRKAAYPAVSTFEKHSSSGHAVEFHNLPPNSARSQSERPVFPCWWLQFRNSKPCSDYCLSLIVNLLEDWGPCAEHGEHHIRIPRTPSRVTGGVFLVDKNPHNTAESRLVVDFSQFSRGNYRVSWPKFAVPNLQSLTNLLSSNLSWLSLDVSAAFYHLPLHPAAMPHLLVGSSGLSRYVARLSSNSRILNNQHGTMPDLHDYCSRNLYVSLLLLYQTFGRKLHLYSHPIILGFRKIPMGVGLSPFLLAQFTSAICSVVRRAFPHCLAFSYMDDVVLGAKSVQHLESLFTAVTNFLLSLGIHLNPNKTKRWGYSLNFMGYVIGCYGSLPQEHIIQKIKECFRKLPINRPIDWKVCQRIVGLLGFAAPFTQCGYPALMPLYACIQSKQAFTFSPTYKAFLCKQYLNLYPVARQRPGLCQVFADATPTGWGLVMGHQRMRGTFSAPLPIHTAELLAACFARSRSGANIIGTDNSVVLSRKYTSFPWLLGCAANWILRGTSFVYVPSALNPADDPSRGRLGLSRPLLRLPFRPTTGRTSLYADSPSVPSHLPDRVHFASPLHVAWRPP

T1 sequence (P03156 671-832): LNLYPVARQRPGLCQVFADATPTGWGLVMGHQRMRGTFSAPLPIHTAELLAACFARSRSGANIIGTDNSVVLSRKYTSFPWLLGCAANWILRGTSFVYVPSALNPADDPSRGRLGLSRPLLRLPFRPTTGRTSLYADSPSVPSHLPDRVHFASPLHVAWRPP

In the case of `Cc1cc(C2CCCCC2)n(O)c(=O)c1` [Compound 41, Ciclopirox, reference compound], the “Inhibition of HBV RNaseH, Oligonucleotide directed cleavage assay” value (HBV RNaseH [1]) is listed as “− (No inhibition detected at 100 μM)” and the “HBV replication inhibition, qualitative screen” value (HBV genotype D) is listed as “− (No inhibition detected at 20 μM)”.

For `O=C(Nc1ccc2c(c1)C(=O)N(O)C(=O)C2C(=O)NCc1ccc(F)cc1)c1ccccc1` (centres unmarked) [Compound 86], the “Inhibition of HBV RNaseH, Oligonucleotide directed cleavage assay” value (HBV RNaseH [1]) is given as “− (No inhibition detected at 100 μM)”, the CC50 (HepDES19 cells [2]) is given as over 100 µM and the “TI (therapeutic index, CC50(MTS)/EC50)” value (HBV genotype D) is given as 71. The EC50 (HBV genotype D) was 1.4 ± 0.3 µM, the “Inhibition of HBV RNaseH, Molecular Beacon cleavage assay” value (HBV RNaseH [3]) was “− (No inhibition detected at 500 μM)” and the EC50 (HIV replication) was over 21 µM. It also gave a CC50 (HepDES19 cells [4]) of 52 ± 11 µM and a CC50 (HepDES19 cells [5]) of 99 ± 2 µM.

For `O=C(NCc1ccc(F)cc1)C1C(=O)N(O)C(=O)c2cc(Cl)ccc21` (centres unmarked) [Compound 87], the “Inhibition of HBV RNaseH, Oligonucleotide directed cleavage assay” value (HBV RNaseH [1]) is listed as “− (No inhibition detected at 100 μM)”, the CC50 (HepDES19 cells [2]) is listed as 52 ± 15 µM and the “TI (therapeutic index, CC50(MTS)/EC50)” value (HBV genotype D) is listed as 8.2. For the same compound, the EC50 (HBV genotype D) was 4.5 ± 3.7 µM, the “Inhibition of HBV RNaseH, Molecular Beacon cleavage assay” value (HBV RNaseH [3]) was “− (No inhibition detected at 500 μM)” and the CC50 (HepDES19 cells [4]) was 24 ± 1 µM. The CC50 (HepDES19 cells [5]) was 37 ± 17 µM.

In the case of `COc1ccc2c(c1)C(=O)N(O)C(=O)C2C(=O)NCc1ccc(F)cc1` (centres unmarked) [Compound 88], the “Inhibition of HBV RNaseH, Oligonucleotide directed cleavage assay” value (HBV RNaseH [1]) is listed as “− (No inhibition detected at 100 μM)”, the CC50 (HepDES19 cells [2]) is listed as 57 ± 6 µM and the “TI (therapeutic index, CC50(MTS)/EC50)” value (HBV genotype D) is listed as 16. The EC50 (HBV genotype D) was 2.5 ± 0.5 µM, the “Inhibition of HBV RNaseH, Molecular Beacon cleavage assay” value (HBV RNaseH [3]) was “− (No inhibition detected at 500 μM)” and the CC50 (HepDES19 cells [4]) was 26 ± 2 µM. The CC50 (HepDES19 cells [5]) was 40 ± 6 µM.

For `O=C1CCC(=O)N1O` [Compound 139], the “Inhibition of HBV RNaseH, Oligonucleotide directed cleavage assay” value (HBV RNaseH [1]) is given as “− (No inhibition detected at 100 μM)”, the “HBV replication inhibition / activity” value (HBV genotype D) is given as “inactive” and the “HBV replication inhibition, qualitative screen” value (HBV genotype D) is given as “− (No inhibition detected at 20 μM)”.

For `Cc1cc(CC(C)CC(C)(C)C)n(O)c(=O)c1.NCCO` (centres unmarked) [Compound 191, Piroctone olamine, reference compound], the “Inhibition of HBV RNaseH, Oligonucleotide directed cleavage assay” value (HBV RNaseH [6]) was “− (No inhibition detected at 100 μM)” and the “HBV replication inhibition, qualitative screen” value (HBV genotype D) was “− (No inhibition detected at 20 μM)”.

With `O=c1[nH]c(=O)c2ccccc2[nH]1` [Compound 197, Benzoylene urea] the “Inhibition of HBV RNaseH, Oligonucleotide directed cleavage assay” value (HBV RNaseH [6]) was “− (No inhibition detected at 100 μM)” and the “HBV replication inhibition, qualitative screen” value (HBV genotype D) was “− (No inhibition detected at 20 μM)”.

In the case of `Oc1nc2ccccc2nc1O` [Compound 198, 2,3-dihydroxy-quinoxaline], the “Inhibition of HBV RNaseH, Oligonucleotide directed cleavage assay” value (HBV RNaseH [6]) is reported as “− (No inhibition detected at 100 μM)” and the “HBV replication inhibition, qualitative screen” value (HBV genotype D) is reported as “− (No inhibition detected at 20 μM)”.

For `NN1C(=O)Cc2ccccc2C1=O` [Compound 204], the “Inhibition of HBV RNaseH, Oligonucleotide directed cleavage assay” value (HBV RNaseH [6]) was “− (No inhibition detected at 100 μM)”, the “HBV replication inhibition / activity” value (HBV genotype D) was “inactive” and the “HBV replication inhibition, qualitative screen” value (HBV genotype D) was “− (No inhibition detected at 20 μM)”. For the same compound, the “Inhibition of huRNaseH1” value (huRNaseH1) was “detectably inhibited”.

In the case of `Nc1cccc(=O)[nH]1` [Compound 206], the “Inhibition of HBV RNaseH, Oligonucleotide directed cleavage assay” value (HBV RNaseH [6]) is reported as “− (No inhibition detected at 100 μM)”, the “HBV replication inhibition, qualitative screen” value (HBV genotype D) is reported as “− (No inhibition detected at 20 μM)” and the “Inhibition of huRNaseH1” value (huRNaseH1) is reported as “detectably inhibited”.

In the case of `CC(=Nc1ccccc1N)c1c(C)cc(=O)n(O)c1O` [Compound 208], the “Inhibition of RNA cleavage by the HBV RNaseH” value (HBV RNaseH [6]; 100, 60 and 20 μM) is reported as “inhibited RNA cleavage”, the “Inhibition of HBV RNaseH, Oligonucleotide directed cleavage assay” value (HBV RNaseH [6]) is reported as “+ (Dose-dependent inhibition at ≤100 μM)” and the CC50 (HepDES19 cells [2]) is reported as 12 ± 0.1 µM. For the same compound, the “Inhibition in the molecular beacon assay” value (HBV RNaseH [3]) was “inhibited”, the “Inhibition of HBV RNaseH, Molecular Beacon cleavage assay” value (HBV RNaseH [3]) was “+ (Dose-dependent inhibition at ≤500 μM)” and the “Stability in mouse liver microsomes” value was “stable”. The CC50 (HepDES19 cells [4]) was 13 ± 1 µM, the CC50 (HepDES19 cells [5]) was 15 ± 7 µM and the “Inhibition of huRNaseH1” value (huRNaseH1) was “did not inhibit”.

In the case of `Cc1cc(COc2ccc(Oc3ccc(Cl)cc3)cc2)n(O)c(=O)c1` [Compound 211, Rilopirox, reference compound], the “Inhibition of HBV RNaseH, Oligonucleotide directed cleavage assay” value (HBV RNaseH [6]) is reported as “− (No inhibition detected at 100 μM)”, the “Effect on 32P incorporation / HBV DNA elongation in EPR” value (HBV polymerase) is reported as “None of the HBV inhibitors nor the two negative control compounds (#138 and 211) significantly altered incorporation” and the “HBV replication inhibition / activity” value (HBV genotype D) is reported as “inactive”. For the same compound, the “HBV replication inhibition, qualitative screen” value (HBV genotype D) was “− (No inhibition detected at 20 μM)”, the “Inhibition in the molecular beacon assay” value (HBV RNaseH [3]) was “had no effect on the rate of substrate degradation” and the “Inhibition of HBV RNaseH, Molecular Beacon cleavage assay” value (HBV RNaseH [3]) was “− (No inhibition detected at 500 μM)”.

With `Cc1cn([C@H]2CC[C@@H](COP(=O)(O)OP(=O)(O)OP(=O)(O)O)O2)c(=O)[nH]c1=O` [ddTTP] the “Effect on 32P incorporation / HBV DNA elongation in EPR” value (HBV polymerase) was “strongly inhibited”.
